Source: ChEMBL document CHEMBL2311278, “Novel fluorescent cephalosporins: synthesis, antimicrobial activity and photodynamic inactivation of antibiotic resistant bacteria” (2013)
The source made the active and inactive calls. The rule behind the calls is not given here.

Columns and labels:
[1] = system: Staphylococcus aureus ATCC 25923; assay: Binding affinity to Staphylococcus aureus ATCC 25923 assessed per 10^8 cells/ml at 5 uM after overnight incubation by fluorescence analysis
Klebsiella pneumoniae [2] = assay: Photodynamic inactivation of Klebsiella pneumoniae ATCC 700603 assessed as lethality at 6 uM after overnight incubation by traditional surface plating method in presence of 126 J/cm 2 white light irradiation; format: functional
Procedure, shortened: (§1)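 Mixed 1:1 with compound and kept in the dark at 37 °C for 30 min with shaking, then exposed to filtered xenon white light (400–800 nm, 350 mW/cm²). Cells diluted in PBS, ~10⁴ CFU/mL plated on LB agar and grown overnight at 37 °C. Treated-and-irradiated CFU divided by untreated, unirradiated CFU; triplicate. Dark controls had no irradiation.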

Staphylococcus aureus [3] = assay: Binding affinity to methicillin-resistant Staphylococcus aureus MRSA1 assessed per 10^8 cells/ml at 5 uM after overnight incubation by fluorescence analysis; format: functional, organism-based
Procedure, shortened: (§2)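 Incubated with compound, then pelleted, dissolved in 2% SDS, held at 4 °C overnight and sonicated 30 min. Fluorescence intensity compared with that of free compound (50 µM, or 5 µM for the more fluorescent analogue); expressed per 10⁸ cells/mL.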

Staphylococcus aureus [4] = assay: Binding affinity to methicillin-resistant Staphylococcus aureus MRSA2 assessed per 10^8 cells/ml at 5 uM after overnight incubation by fluorescence analysis; format: functional, organism-based
Procedure, shortened: as §2

[5] = system: Staphylococcus aureus ATCC 25923; assay: Binding affinity to Staphylococcus aureus ATCC 25923 assessed per 10^8 cells/ml at 50 uM after overnight incubation by fluorescence analysis
Staphylococcus aureus [6] = assay: Binding affinity to methicillin-resistant Staphylococcus aureus MRSA1 assessed per 10^8 cells/ml at 50 uM after overnight incubation by fluorescence analysis; format: functional, organism-based
Procedure, shortened: as §2

Staphylococcus aureus [7] = assay: Binding affinity to methicillin-resistant Staphylococcus aureus MRSA2 assessed per 10^8 cells/ml at 50 uM after overnight incubation by fluorescence analysis; format: functional, organism-based
Procedure, shortened: as §2

Staphylococcus aureus [8] = assay: Binding affinity to methicillin-resistant Staphylococcus aureus MRSA1 at 50 uM after overnight incubation by confocal image analysis; format: functional, organism-based
Procedure, shortened: (§3)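 Incubated with 50 µM compound in the dark with shaking, washed twice in PBS and imaged by confocal fluorescence and differential interference contrast microscopy.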

Klebsiella pneumoniae [9] = assay: Photodynamic inactivation of Klebsiella pneumoniae ATCC 700603 assessed as lethality at 6 uM after overnight incubation by traditional surface plating method in presence of 189 J/cm 2 white light irradiation; format: functional
Procedure, shortened: as §1

[10] = system: metallo-beta-lactamase L1 (Stenotrophomonas maltophilia); assay: Activity at Stenotrophomonas maltophilia metallo-beta-lactamase L1 expressed in Escherichia coli BL21 (DE3) by Michaelis-Menten equation analysis
Staphylococcus aureus [11] = assay: Binding affinity to methicillin-resistant Staphylococcus aureus MRSA2 at 50 uM after overnight incubation by confocal image analysis; format: functional, organism-based
Procedure, shortened: as §3

Staphylococcus aureus [12] = assay: Antibacterial activity against methicillin-resistant Staphylococcus aureus MRSA1 after 24 hrs; format: functional; conditions: MRSA1, 24 h
Procedure, shortened: (§4)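 Broth microdilution in Mueller–Hinton medium. Inocula grown from single colonies at 35 °C to 10⁸ CFU/mL by turbidimetry, then added at ~10⁶ CFU/mL to serial dilutions of compound starting at 256 µg/mL (stocks in ddH2O). Incubated 37 °C for 24 h.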

[13] = Binding affinity to Klebsiella pneumoniae ATCC 700603 at 50 uM after overnight incubation by confocal image analysis
[14] = system: metallo-beta-lactamase CcrA (Bacteroides fragilis); assay: Activity at Bacteroides fragilis metallo-beta-lactamase CcrA expressed in Escherichia coli BL21 (DE3) by Michaelis-Menten equation analysis
Klebsiella pneumoniae [15] = assay: Antibacterial activity against Klebsiella pneumoniae ATCC 700603 after 24 hrs; format: functional; conditions: ATCC 700603, 24 h
Procedure, shortened: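 Broth microdilution in Mueller-Hinton medium. A single LB-plate colony was grown in Mueller-Hinton broth at 35 °C for 2–6 h to 10⁸ CFU/mL by turbidimetry. Compounds were dissolved in ddH₂O and serially diluted in Mueller-Hinton medium from 256 downward. About 10⁶ CFU/mL bacteria were added, and plates were incubated at 37 °C for 24 h.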

Staphylococcus aureus [16] = assay: Antibacterial activity against methicillin-resistant Staphylococcus aureus MRSA2 after 24 hrs; format: functional; conditions: MRSA2, 24 h
Procedure, shortened: as §4

Klebsiella pneumoniae [17] = assay: Antibacterial activity against Klebsiella pneumoniae ATCC 700603 assessed as lethality at 10 uM after overnight incubation by traditional surface plating method; format: functional
Procedure, shortened: as §1

Klebsiella pneumoniae [18] = assay: Photodynamic inactivation of Klebsiella pneumoniae ATCC 700603 assessed as lethality at 10 uM after overnight incubation by traditional surface plating method in presence of 350 mW/cm2 white light irradiation; format: functional
Procedure, shortened: as §1

Row | Structure (SMILES) | Activity (Klebsiella pneumoniae [2]) | Activity [5] [µM] | Activity (Staphylococcus aureus [6]) [µM] | Activity (Staphylococcus aureus [7]) [µM] | Km [10] [µM] | Vmax [10] [µM/s] | kcat [10] [s⁻¹] | MIC (Staphylococcus aureus [12]) [µg/mL] | Km [14] [µM] | Vmax [14] [µM/s] | kcat [14] [s⁻¹] | MIC (Klebsiella pneumoniae [15]) [µg/mL] | MIC (Staphylococcus aureus [16]) [µg/mL] | other results
1 | O=C(O)c1cc2c(ccc3ccccc32)oc1=O | inactive | – | – | – | – | – | – | – | – | – | – | – | – | Activity [1]: 0.044 µM; Activity (Staphylococcus aureus [3]): 0.03 µM; Activity (Staphylococcus aureus [4]): 0.033 µM
2 | O=C(O)c1cc2ccccc2oc1=O | – | 0.68 | 0.71 | 0.81 | – | – | – | – | – | – | – | – | – | –
3 | O=C(Cc1cccs1)N[C@@H]1C(=O)N2C(C(=O)O)=C(CSc3ccc(NC(=O)c4cc5ccccc5oc4=O)cc3)CS[C@H]12 | 84% | 2.13 | 2.15 | 1.82 | 6.02 | 0.471 | 23.5 | > 128 | 38.3 | 1.05 | 209 | > 128 | > 128 | Activity (Staphylococcus aureus [8]): Active; Activity (Klebsiella pneumoniae [9]): >95%; Activity (Staphylococcus aureus [11]): Active; Activity [13]: Active; Activity (Klebsiella pneumoniae [17]): <5%; Activity (Klebsiella pneumoniae [18]): >65%
4 | O=C(Cc1cccs1)N[C@@H]1C(=O)N2C(C(=O)O)=C(CSc3ccc(NC(=O)c4cc5c(ccc6ccccc65)oc4=O)cc3)CS[C@H]12 | inactive | 6.59 | 3.14 | 2.95 | 20.2 | 0.59 | 29.5 | > 128 | 24.4 | 0.604 | 121 | > 128 | > 128 | –
